Activity calls are given as the source filed them.

Our source for the Activity values is ChEMBL document CHEMBL1770086, “Design and synthesis of benzoxazole containing indole analogs as peroxisome proliferator-activated receptor-γ/δ dual agonists” (Bioorg Med Chem Lett, 2011).

What all share (type): functional, cell-based
Conditions in all cases: CV-1

Assay [1] addresses T1, Peroxisome proliferator-activated receptor alpha (Mus musculus) (UniProt P23204).
T1 sequence (whole entry): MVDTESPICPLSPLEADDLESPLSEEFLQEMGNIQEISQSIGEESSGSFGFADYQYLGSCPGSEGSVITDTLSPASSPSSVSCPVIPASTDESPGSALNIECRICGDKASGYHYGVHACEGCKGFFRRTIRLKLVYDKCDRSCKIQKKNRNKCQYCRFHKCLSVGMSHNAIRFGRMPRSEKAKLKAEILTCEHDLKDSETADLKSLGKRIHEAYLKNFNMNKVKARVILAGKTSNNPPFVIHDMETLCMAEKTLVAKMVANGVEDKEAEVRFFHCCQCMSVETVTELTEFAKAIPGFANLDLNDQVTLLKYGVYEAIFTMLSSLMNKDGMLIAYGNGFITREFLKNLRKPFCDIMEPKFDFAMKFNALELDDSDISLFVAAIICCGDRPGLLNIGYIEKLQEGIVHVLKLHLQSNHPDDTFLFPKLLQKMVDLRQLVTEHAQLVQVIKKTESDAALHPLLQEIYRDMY
Description: Agonist activity at mouse PPARalpha expressed in CV1 cells co-expressing tk-PPRE-luciferase vector assessed as transient transactivation at 20 uM after 24 hrs by luciferase reporter gene assay relative to GW0746. Summed up:
(§1)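 CV-1 cells seeded at 1.5 × 10⁵ cells/well in DMEM with 10% FBS. Transient transfection for 6 h with PPAR expression vector, tk-PPRE-luciferase reporter and β-galactosidase plasmid, then 24 h of compound exposure. Luciferase read in cell lysates. β-gal read as absorbance at 410 nm. Activity expressed as luciferase/β-gal. Not active means below 10% transactivation at 20 µM. At least three separate experiments.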
(In general: In a reporter assay the amount or activity of a reporter protein is the signal.)

Assay [2] has as its target T2, Peroxisome proliferator-activated receptor delta (Mus musculus) (UniProt P35396).
T2 sequence (whole entry): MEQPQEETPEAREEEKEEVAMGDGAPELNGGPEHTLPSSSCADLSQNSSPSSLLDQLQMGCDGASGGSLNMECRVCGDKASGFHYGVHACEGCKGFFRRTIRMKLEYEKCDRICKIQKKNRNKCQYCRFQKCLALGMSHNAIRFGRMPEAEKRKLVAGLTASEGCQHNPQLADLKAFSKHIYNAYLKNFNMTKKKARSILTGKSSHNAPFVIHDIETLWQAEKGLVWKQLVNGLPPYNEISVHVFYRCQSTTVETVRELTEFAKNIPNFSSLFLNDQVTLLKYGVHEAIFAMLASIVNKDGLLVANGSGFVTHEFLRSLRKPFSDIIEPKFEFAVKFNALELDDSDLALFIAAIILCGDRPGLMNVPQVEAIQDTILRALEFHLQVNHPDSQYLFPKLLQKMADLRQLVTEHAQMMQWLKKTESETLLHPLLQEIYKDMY
Description: Agonist activity at mouse PPARdelta expressed in CV1 cells co-expressing tk-PPRE-luciferase vector assessed as transient transactivation at 20 uM after 24 hrs by luciferase reporter gene transactivation assay relative to GW0742. The method in brief:
as §1

The target of assay [3] is T3, Peroxisome proliferator-activated receptor gamma (Mus musculus) (UniProt P37238).
T3 sequence (whole entry): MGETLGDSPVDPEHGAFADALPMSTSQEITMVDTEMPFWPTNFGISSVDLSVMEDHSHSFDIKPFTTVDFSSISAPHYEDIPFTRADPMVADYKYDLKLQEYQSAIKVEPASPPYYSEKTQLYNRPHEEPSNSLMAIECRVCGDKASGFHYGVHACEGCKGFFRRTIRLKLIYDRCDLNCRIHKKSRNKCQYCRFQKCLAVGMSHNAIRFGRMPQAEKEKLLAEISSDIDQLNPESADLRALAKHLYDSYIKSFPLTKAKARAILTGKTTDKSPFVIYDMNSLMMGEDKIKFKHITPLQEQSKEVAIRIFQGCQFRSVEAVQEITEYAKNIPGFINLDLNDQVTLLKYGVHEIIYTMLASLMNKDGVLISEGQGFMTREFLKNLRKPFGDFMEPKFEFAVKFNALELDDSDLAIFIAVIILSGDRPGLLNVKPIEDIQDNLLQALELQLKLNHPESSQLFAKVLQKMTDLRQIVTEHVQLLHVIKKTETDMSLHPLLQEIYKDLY
In words: Agonist activity at mouse PPARgamma expressed in CV1 cells co-expressing tk-PPRE-luciferase vector assessed as transient transactivation at 20 uM after 24 hrs by luciferase reporter gene transactivation assay relative to rosiglitazone. Summed up: as §1

As to `CN(CCOc1ccc2cc(C(=O)O)n(C)c2c1)c1nc2ccccc2o1`, the outcome in assay [1], in assay [2] and in assay [3] was inactive.

With `CN(CCOc1ccc2cc(C(=O)O)[nH]c2c1)c1nc2ccccc2o1`, the outcome in assay [1], in assay [2] and in assay [3] was inactive.

As to `CN(CCOc1ccc2c(c1)c(CC(=O)O)cn2C)c1nc2ccccc2o1`, the Activity stood at 28% in assay [1] and 58.6% in assay [3]. In assay [2], the outcome was inactive.

For `CCn1c(C(=O)O)cc2ccc(OCCN(C)c3nc4ccccc4s3)cc21`, the results for the Activity in assay [1], in assay [2] and in assay [3] were 16.7%, 68.8% and 66.4%, respectively.

For the compound `CN(CCCOc1ccc2c(c1)c(CC(=O)O)cn2CC(=O)O)c1nc2ccccc2o1`, the result in assay [1], in assay [2] and in assay [3] was inactive.

For the compound `CN(CCOc1ccc2cc(C(=O)O)n(C)c2c1)c1nc2ccccc2s1`, the Activity came to 13.6% in assay [1], 27.9% in assay [2] and 29.6% in assay [3].

In the case of `CN(CCOc1ccc2[nH]cc(CC(=O)O)c2c1)c1nc2ccccc2o1`, the outcome in assay [1] and in assay [2] was inactive. In assay [3], the Activity was determined as 28.1%.

`CCn1cc(CC(=O)O)c2cc(OCCN(C)c3nc4ccccc4o3)ccc21`: the outcome in assay [1] was inactive. In addition, the Activity in assay [2] worked out at 32.9%; in assay [3] it was 66.7%.

`CN(CCCOc1ccc2c(c1)c(CC(=O)O)cn2Cc1ccc(F)cc1)c1nc2ccccc2o1`: the Activity turned out to be 13.3% in assay [1] and 15.8% in assay [3]. For the same compound, the outcome in assay [2] was inactive.

In the case of `COC(=O)Cc1cn(CC(=O)OC)c2ccc(OCCCN(C)c3nc4ccccc4o3)cc12`, the result in assay [1] and in assay [2] was inactive. For the same compound, the Activity in assay [3] was found to be 37.1%.

Take `CCn1c(C(=O)O)cc2ccc(OCCN(C)c3nc4ccccc4o3)cc21`: the outcome in assay [1] and in assay [2] was inactive. Moreover, in assay [3], the Activity was 23.3%.

With `CN(CCCOc1ccc2[nH]cc(CC(=O)O)c2c1)c1nc2ccccc2o1`, the result in assay [1] and in assay [2] was inactive. Also, in assay [3], the Activity is 18.3%.

Regarding `CN(CCOc1ccc2cc(C(=O)O)n(Cc3ccccc3)c2c1)c1nc2ccccc2o1`, the Activity in assay [1] worked out at 10%; in assay [2], 33.4%; in assay [3], 43.9%.

For the compound `CN(CCOc1ccc2cc(C(=O)O)[nH]c2c1)c1nc2ccccc2s1`, the result in assay [1] and in assay [3] was inactive. For the same compound, in assay [2], the Activity came out at 14.6%.

For the compound `COC(=O)Cc1cn(C(=O)c2ccc(Cl)cc2)c2ccc(OCCCN(C)c3nc4ccccc4o3)cc12`, the result in assay [1] was inactive. Besides, the results for the Activity in assay [2] and in assay [3] were 18.3% and 28.9%, respectively.

Regarding `COC(=O)Cc1c[nH]c2ccc(OCCCN(C)c3nc4ccccc4o3)cc12`, the outcome in assay [1] and in assay [2] was inactive. Further, the Activity in assay [3] is 42.1%.

With `COC(=O)Cc1cn(Cc2ccc(F)cc2)c2ccc(OCCCN(C)c3nc4ccccc4o3)cc12`, the result in assay [1], in assay [2] and in assay [3] was inactive.
